Source: ChEMBL document CHEMBL1127659, “In vitro and in vivo activities of reduced-size antagonists of luteinizing hormone-releasing hormone” (J Med Chem, 1994)

organism: Rattus norvegicus; experiment: In vitro antagonistic potency against release of luteinizing hormone (LH) from cultured rat pituitary cells.; type: functional; conditions: Pituitary gland cell, read-out: pA2 (converted)
In short: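 Cultured rat pituitary cells, agonist-stimulated LH release. pA2 is the negative log of the antagonist concentration that makes a 2-fold higher agonist concentration necessary to release LH. Compounds tested as TFA salts.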

| SMILES | Kb [nM] |
| --- | --- |
| CCNC(=O)[C@@H]1CCCN1C(=O)[C@H](CCCN=C(N)N)NC(=O)[C@H](CC(C)C)NC(=O)[C@@H](Cc1c[nH]c2ccccc12)NC(=O)[C@H](Cc1ccc(O)cc1)NC(=O)[C@H](CO)NC(=O)[C@@H](Cc1ccc(Cl)cc1)NC(=O)CCc1ccc(F)cc1 | 0.0178 |
| CCNC(=O)[C@@H]1CCCN1C(=O)[C@H](CCCN=C(N)N)NC(=O)[C@H](CC(C)C)NC(=O)[C@@H](Cc1c[nH]c2ccccc12)NC(=O)[C@H](Cc1ccc(O)cc1)NC(=O)[C@H](CO)NC(=O)[C@@H](Cc1c[nH]c2ccccc12)NC(=O)c1cc2cc(F)ccc2[nH]1 | 41.7 |
| CCNC(=O)[C@@H]1CCCN1C(=O)[C@H](CCCN=C(N)N)NC(=O)[C@H](CC(C)C)NC(=O)[C@@H](Cc1c[nH]c2ccccc12)NC(=O)[C@H](Cc1ccc(O)cc1)N(C)C(=O)[C@H](CO)NC(=O)[C@@H](Cc1cccc2ccccc12)NC(=O)CCc1ccc(F)cc1 | 0.00562 |
| CCNC(=O)[C@@H]1CCCN1C(=O)[C@H](CCCN=C(N)N)NC(=O)[C@H](CC(C)C)NC(=O)[C@@H](Cc1c[nH]c2ccccc12)NC(=O)[C@H](Cc1ccc(O)cc1)NC(=O)[C@H](CO)NC(=O)[C@@H](Cc1c[nH]c2ccccc12)NC(=O)c1cc2ccccc2[nH]1 | 0.851 |
| CCNC(=O)[C@@H]1CCCN1C(=O)[C@H](CCCN=C(N)N)NC(=O)[C@H](CC(C)C)NC(=O)[C@@H](Cc1ccc(O)cc1)NC(=O)[C@H](Cc1ccc(O)cc1)NC(=O)[C@H](CO)NC(=O)[C@H](Cc1c[nH]c2ccccc12)NC(=O)CCc1ccc(F)cc1 | 12.6 |
| CCNC(=O)[C@@H]1CCCN1C(=O)[C@H](CCCN=C(N)N)NC(=O)[C@H](CC(C)C)NC(=O)[C@@H](Cc1ccc(Cl)cc1)NC(=O)[C@H](Cc1ccc(O)cc1)NC(=O)[C@H](CO)NC(=O)[C@H](Cc1c[nH]c2ccccc12)NC(=O)CCc1ccc(F)cc1 | 0.00891 |
| CCNC(=O)[C@@H]1CCCN1C(=O)[C@H](CCCN=C(N)N)NC(=O)[C@H](CC(C)C)NC(=O)[C@@H](Cc1c[nH]c2ccccc12)NC(=O)[C@H](Cc1ccc(O)cc1)NC(=O)[C@H](CO)NC(=O)[C@@H](Cc1cccc2ccccc12)NC(=O)CCc1ccc(F)cc1 | 0.00708 |
| CCNC(=O)[C@@H]1CCCN1C(=O)[C@H](CCCN=C(N)N)NC(=O)[C@H](CC(C)C)NC(=O)[C@@H](Cc1c[nH]c2ccccc12)NC(=O)[C@H](Cc1ccc(O)cc1)NC(=O)[C@H](CO)NC(=O)[C@H](Cc1c[nH]c2ccccc12)NC(=O)Cc1ccccc1 | 5.5 |
| CCNC(=O)[C@@H]1CCCN1C(=O)[C@H](CCCN=C(N)N)NC(=O)[C@H](CC(C)C)NC(=O)[C@@H](Cc1c[nH]c2ccccc12)NC(=O)[C@H](Cc1ccc(O)cc1)NC(=O)[C@H](CO)NC(=O)[C@H](Cc1c[nH]c2ccccc12)NC(=O)CCc1ccc(C(F)(F)F)cc1 | 0.955 |
| CCNC(=O)[C@@H]1CCCN1C(=O)[C@H](CCCN=C(N)N)NC(=O)[C@H](CC(C)C)NC(=O)[C@@H](Cc1c[nH]c2ccccc12)NC(=O)[C@H](Cc1ccc(O)cc1)NC(=O)[C@H](CO)NC(=O)[C@H](Cc1c[nH]c2ccccc12)NC(=O)c1cc2ccccc2[nH]1 | 17.8 |
| CCNC(=O)[C@@H]1CCCN1C(=O)[C@H](CCCN=C(N)N)NC(=O)[C@H](CC(C)C)NC(=O)[C@@H](Cc1c[nH]c2ccccc12)NC(=O)[C@H](Cc1ccc(O)cc1)NC(=O)[C@H](CO)NC(=O)[C@H](Cc1c[nH]c2ccccc12)NC(=O)Cc1ccc(Cl)cc1 | 5.5 |
| CCNC(=O)[C@@H]1CCCN1C(=O)[C@H](CCCN=C(N)N)NC(=O)[C@H](CC(C)C)NC(=O)[C@@H](Cc1c[nH]c2ccccc12)NC(=O)[C@H](Cc1ccc(O)cc1)NC(=O)[C@H](CO)NC(=O)[C@H]1CCCN1C(=O)CCc1ccc(F)cc1 | 2.4 |
| CCNC(=O)[C@@H]1CCCN1C(=O)[C@H](CCCN=C(N)N)NC(=O)[C@H](CC(C)C)NC(=O)[C@@H](Cc1c[nH]c2ccccc12)NC(=O)[C@H](Cc1ccc(O)cc1)N(C)C(=O)[C@H](CO)NC(=O)[C@@H](Cc1c[nH]c2ccccc12)NC(=O)CCc1ccc(F)cc1F | 0.01 |
| CCNC(=O)[C@@H]1CCCN1C(=O)[C@H](CCCN=C(N)N)NC(=O)[C@H](CC(C)C)NC(=O)[C@@H](Cc1c[nH]c2ccccc12)NC(=O)[C@H](Cc1ccc(O)cc1)NC(=O)[C@H](CO)NC(=O)[C@H](Cc1c[nH]c2ccccc12)NC(=O)[C@H](Cc1ccccc1)NC(C)=O | 9.55 |
| CCNC(=O)[C@@H]1CCCN1C(=O)[C@H](CCCN=C(N)N)NC(=O)[C@H](CC(C)C)NC(=O)[C@@H](CCCCNC(=O)c1cccnc1)NC(=O)[C@H](Cc1ccc(O)cc1)N(C)C(=O)[C@H](CO)NC(=O)[C@@H](Cc1c[nH]c2ccccc12)NC(=O)CCc1ccc(F)cc1 | 0.0347 |
| CCNC(=O)[C@@H]1CCCN1C(=O)[C@H](CCCN=C(N)N)NC(=O)[C@H](CC(C)C)NC(=O)[C@@H](CCCCNC(=O)c1cccnc1)NC(=O)[C@H](Cc1ccc(O)cc1)N(C)C(=O)[C@H](CO)NC(=O)[C@@H](Cc1c[nH]c2ccccc12)NC(=O)CCc1ccc(F)cc1F | 0.00891 |
| CCNC(=O)[C@@H]1CCCN1C(=O)[C@H](CCCN=C(N)N)NC(=O)[C@H](CC(C)C)NC(=O)[C@@H](Cc1c[nH]c2ccccc12)NC(=O)[C@H](Cc1ccc(O)cc1)N(C)C(=O)[C@H](CO)NC(=O)[C@@H](Cc1cccc2ccccc12)NC(=O)CCc1ccc(Br)cc1 | 0.00631 |

| SMILES | Kb [nM] |
| --- | --- |
| CCNC(=O)[C@@H]1CCCN1C(=O)[C@H](CCCN=C(N)N)NC(=O)[C@H](CC(C)C)NC(=O)[C@@H](Cc1c[nH]c2ccccc12)NC(=O)[C@H](Cc1ccc(O)cc1)NC(=O)[C@H](CO)NC(=O)[C@H](Cc1c[nH]c2ccccc12)NC(=O)CCc1ccc(OC)cc1 | 2.4 |
| CCNC(=O)[C@@H]1CCCN1C(=O)[C@H](CCCN=C(N)N)NC(=O)[C@H](CC(C)C)NC(=O)[C@@H](Cc1c[nH]c2ccccc12)NC(=O)[C@H](Cc1ccc(O)cc1)N(C)C(=O)[C@H](CO)NC(=O)[C@@H](Cc1c[nH]c2ccccc12)NC(=O)CCc1ccc(Cl)cc1 | 0.00398 |
| CCNC(=O)[C@@H]1CCCN1C(=O)[C@H](CCCN=C(N)N)NC(=O)[C@H](CC(C)C)NC(=O)[C@@H](Cc1c[nH]c2ccccc12)NC(=O)[C@H](Cc1ccc(O)cc1)NC(=O)[C@H](CO)NC(=O)[C@H](Cc1c[nH]c2ccccc12)NC(=O)CCc1cccc(F)c1 | 0.891 |
| CCNC(=O)[C@@H]1CCCN1C(=O)[C@H](CCCN=C(N)N)NC(=O)[C@H](CC(C)C)NC(=O)[C@@H](CCCCNC(=O)c1cccnc1)NC(=O)[C@H](Cc1ccc(O)cc1)NC(=O)[C@H](CO)NC(=O)[C@@H](Cc1c[nH]c2ccccc12)NC(=O)CCc1ccc(F)cc1 | 0.0955 |
| CCNC(=O)[C@@H]1CCCN1C(=O)[C@H](CCCN=C(N)N)NC(=O)[C@H](CC(C)C)NC(=O)[C@@H](Cc1c[nH]c2ccccc12)NC(=O)[C@H](Cc1ccc(O)cc1)NC(=O)[C@H](CO)NC(=O)[C@H](Cc1c[nH]c2ccccc12)NC(=O)CCc1ccccc1F | 0.447 |
| CCNC(=O)[C@@H]1CCCN1C(=O)[C@H](CCCN=C(N)N)NC(=O)[C@H](CC(C)C)NC(=O)[C@@H](Cc1c[nH]c2ccccc12)NC(=O)[C@H](Cc1ccc(O)cc1)NC(=O)[C@H](CO)NC(=O)[C@@H](Cc1c[nH]c2ccccc12)NC(=O)Cc1ccc(C(F)(F)F)cc1 | 2.63 |
| CCNC(=O)[C@@H]1CCCN1C(=O)[C@H](CCCN=C(N)N)NC(=O)[C@H](CC(C)C)NC(=O)[C@@H](CCCCNC(=O)c1cccnc1)NC(=O)[C@H](Cc1ccc(O)cc1)N(C)C(=O)[C@H](CO)NC(=O)[C@@H](Cc1c[nH]c2ccccc12)NC(=O)CCc1cccc(F)c1 | 0.0871 |
| CCNC(=O)[C@@H]1CCCN1C(=O)[C@H](CCCN=C(N)N)NC(=O)[C@H](CC(C)C)NC(=O)[C@@H](Cc1c[nH]c2ccccc12)NC(=O)[C@H](Cc1ccc(O)cc1)NC(=O)[C@@H]1CC(O)CN1C(=O)[C@@H](Cc1c[nH]c2ccccc12)NC(=O)CCc1ccc(F)cc1 (some centres undefined) | 20.9 |
| CC(C)C[C@H](NC(=O)[C@@H](CCCCNC(=O)c1cccnc1)NC(=O)[C@H](Cc1ccc(O)cc1)N(C)C(=O)[C@H](CO)NC(=O)[C@@H](Cc1cccc2ccccc12)NC(=O)CCc1ccc(F)cc1)C(=O)N[C@@H](CCCCNC(C)C)C(=O)N1CCC[C@H]1C(=O)O | 7.76 |
| CCNC(=O)[C@@H]1CCCN1C(=O)[C@H](CCCN=C(N)N)NC(=O)[C@H](CC(C)C)NC(=O)[C@@H](Cc1c[nH]c2ccccc12)NC(=O)[C@H](Cc1ccc(O)cc1)NC(=O)[C@H](CO)NC(=O)[C@H](Cc1cccc2ccccc12)NC(=O)CCc1ccc(F)cc1 | 0.00501 |
| CC(C)C[C@H](NC(=O)[C@@H](CCCCNC(=O)c1cccnc1)NC(=O)[C@H](Cc1ccc(O)cc1)N(C)C(=O)[C@H](CO)NC(=O)[C@@H](Cc1cccc2ccccc12)NC(=O)CCc1ccc(F)cc1)C(=O)N[C@@H](CCCCNC(C)C)C(=O)N1CCC[C@H]1C(N)=O | 0.00692 |
| CCNC(=O)[C@@H]1CCCN1C(=O)[C@H](CCCN=C(N)N)NC(=O)[C@H](CC(C)C)NC(=O)[C@@H](Cc1c[nH]c2ccccc12)NC(=O)[C@H](Cc1ccc(O)cc1)NC(=O)[C@H](CO)N(C)C(=O)[C@@H](Cc1c[nH]c2ccccc12)NC(=O)CCc1ccc(F)cc1 | 0.115 |
| CCNC(=O)[C@@H]1CCCN1C(=O)[C@H](CCCN=C(N)N)NC(=O)[C@H](CC(C)C)NC(=O)[C@@H](CCCCNC(=O)c1cccnc1)NC(=O)[C@H](Cc1ccc(O)cc1)NC(=O)[C@H](CO)NC(=O)[C@H](Cc1c[nH]c2ccccc12)NC(=O)CCc1ccc(F)cc1 | 20.9 |
| CCNC(=O)[C@@H]1CCCN1C(=O)[C@H](CCCN=C(N)N)NC(=O)[C@H](CC(C)C)NC(=O)[C@@H](Cc1c[nH]c2ccccc12)NC(=O)[C@H](Cc1ccc(O)cc1)NC(=O)[C@H](CO)NC(=O)[C@@H](Cc1c[nH]c2ccccc12)NC(=O)CCc1ccc(Cl)cc1 | 0.166 |
| CCNC(=O)[C@@H]1CCCN1C(=O)[C@H](CCCN=C(N)N)NC(=O)[C@H](CC(C)C)NC(=O)[C@@H](Cc1c[nH]c2ccccc12)NC(=O)[C@H](Cc1ccc(O)cc1)NC(=O)[C@H](CO)NC(=O)[C@H](Cc1c[nH]c2ccccc12)NC(=O)CCc1ccc(Cl)cc1 | 0.126 |
| CCNC(=O)[C@@H]1CCCN1C(=O)[C@H](CCCN=C(N)N)NC(=O)[C@H](CC(C)C)NC(=O)[C@@H](CCCCNC(=O)c1cccnc1)NC(=O)[C@H](Cc1ccc(O)cc1)N(C)C(=O)[C@H](CO)NC(=O)[C@@H](Cc1c[nH]c2ccccc12)NC(=O)CCc1ccc(Cl)cc1 | 0.0158 |
| CCNC(=O)[C@@H]1CCCN1C(=O)[C@H](CCCN=C(N)N)NC(=O)[C@H](CC(C)C)NC(=O)[C@@H](Cc1c[nH]c2ccccc12)NC(=O)[C@H](Cc1ccc(O)cc1)NC(=O)[C@H](CO)NC(=O)[C@@H](Cc1c[nH]c2ccccc12)NC(=O)CCc1ccc(F)c(F)c1 | 0.0355 |
